pEC50, pIC50: −log10 of the molar value. “Also recorded” adds a separate entry of the source. Read-outs that look alike come from different tables or passages of the source.
Assays:
SARS-CoV-2 [1] = conditions: cited from earlier work; for EC50, inhibit SARS-CoV-2 replications in vitro: entry inhibitors
influenza [2] = experiment: Predicted anti-influenza EC50 by pEC50 = pIC50 + Log Fic; conditions: A549, read-out: Predicted EC50 (anti-influenza)
ACE2 = ACE2 expression in Vero E6 cells; assay type: cell-based; conditions: 48 h, RNA-seq, western blot
influenza [3] = conditions: read-out: Observed EC50, influenza replication; A549 cells; cited from earlier work
SARS-CoV-2 [4] = conditions: hamster; cited from earlier work
[5] = IV injection of RDV, mice
[6] = IV injection of RDV, rhesus macaques
[7] = IV injection of RDV, nonhuman primates; cited from earlier work
SARS-CoV-2 [8] = conditions: cited from earlier work
[9] = tested on: multidrug resistance-associated protein 4 (MRP4); conditions: ref 28 (RDV), FDA Office of Clinical Pharmacology Review (GS-441524); cited from earlier work
RdRp of SARS-CoV-2 = conditions: read-out: IC50, inhibition of RdRp of SARS-CoV-2; active form of RDV; cited from earlier work
SARS-CoV-2 M^pro = SARS-CoV-2 M^pro (Severe acute respiratory syndrome coronavirus 2, UniProt P0DTD1); conditions: cited from earlier work
SARS-CoV-2 [10] = conditions: rhesus macaque, cited from earlier work
Calu-3 cells = experiment: Cytotoxicity; assay type: cell-based
In short: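 Calu-3 cells were grown in medium supplemented with 1% non-essential amino acids and 1% sodium pyruvate at 37 °C, 5% CO2. Cells were seeded and cultured for 24 h, then exposed to test compound for 48 h. CCK8 solution was added at 10% and incubated 15 min to read viability.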

## CCN(CC)CCCC(C)Nc1ccnc2cc(Cl)ccc12 (centres unmarked) [CQ, Chloroquine]
Vero E6 cells
  Drug accumulation with verapamil (P-gp inhibitor): facilitated accumulation
SARS-CoV-2 [1]
  EC50, inhibit SARS-CoV-2 replications in vitro: low micromolar

## NC(=O)c1nc(F)c[nH]c1=O [FAV, Favipiravir]
Influenza [2]
  pEC50: 5.49
ACE2
  ACE2 expression: reduced angiotensin-converting enzyme 2 (ACE2) expression
Vero E6 cells; Vero E6, Fic = fu,cell x Kp
  Fic: 0.03371
Vero E6 cells; Vero E6 cells
  Drug accumulation with verapamil (P-gp inhibitor): increased FAV accumulation
A549 cells
  Fic: 0.03145
SARS-CoV-2 [1]; read-out: Observed EC50, SARS-CoV-2 replication, Vero E6
  pEC50: 3.40 to 4.19
Influenza [3]
  pEC50: 5.52
SARS-CoV-2 [4]
  Infectious titers in the lung: reduction of infectious titers in the lung

## N#C[C@@]1(c2ccc3c(N)ncnn23)O[C@H](CO)[C@@H](O)[C@H]1O [GS-441524]
[5]
  Lung concentration of GS-441524 relative to its predicted EC50: 10 fold
[6]
  Lung concentration of GS-441524 relative to its predicted EC50: 10 fold
[7]
  Bloodstream concentration of GS-441524 relative to RDV: 1000 fold
SARS-CoV-2 [8]; oral administration of GS-441524, mouse model
  SARS-CoV-2 replication in vivo: inhibit SARS-CoV-2 replication in vivo
[9]
  Substrate of MRP4: not a substrate

## N#C[C@@]1(c2ccc3c(N)ncnn23)O[C@H](COP(=O)(O)OP(=O)(O)OP(=O)(O)O)[C@@H](O)[C@H]1O [GS-443902]
RdRp of SARS-CoV-2
  pIC50: 7.49

## CCN(CCO)CCCC(C)Nc1ccnc2cc(Cl)ccc12 (centres unmarked) [HCQ, hydroxychloroquine]
Vero E6 cells; Vero E6 cells
  Drug accumulation with verapamil (P-gp inhibitor): facilitated accumulation
SARS-CoV-2 M^pro
  Inhibition of M^pro activities at 200 μM: slightly inhibited
SARS-CoV-2 [1]
  EC50, inhibit SARS-CoV-2 replications in vitro: low micromolar
SARS-CoV-2 [10]
  Infectious titers in lungs: failed to reduce infectious titers
SARS-CoV-2 [4]
  Infectious titers in lungs: failed to reduce infectious titers

## CCC(CC)COC(=O)[C@H](C)N[P@](=O)(OC[C@H]1O[C@@](C#N)(c2ccc3c(N)ncnn23)[C@H](O)[C@@H]1O)Oc1ccccc1 [RDV, Remdesivir]
Vero E6 cells; Vero E6 cells
  Drug accumulation with ceefourin (MRP4 inhibitor): significantly increased RDV accumulation
  Drug accumulation with verapamil (P-gp inhibitor): significantly increased RDV accumulation
A549-ACE2 cells
  Drug accumulation with ceefourin (MRP4 inhibitor): Neither verapamil nor ceefourin changed RDV accumulation
  Drug accumulation with verapamil (P-gp inhibitor): Neither verapamil nor ceefourin changed RDV accumulation
SARS-CoV-2 [8]; RDV, mouse
  Virus titer in the lung / antiviral activity in vivo: successfully reduce virus titer in the lung; also recorded: strong antiviral activities
SARS-CoV-2 [10]; RDV
  Antiviral activity in vivo: strong antiviral activities
[9]
  Substrate of MRP4: substrate

## COc1ccc(CCN(C)CCCC(C#N)(c2ccc(OC)c(OC)c2)C(C)C)cc1OC (centres unmarked) [verapamil]
Calu-3 cells
  Cytotoxicity: strong cytotoxicity
